Experimental data reported in ChEMBL document CHEMBL1149316, “Bioisosteric modifications of 2-arylureidobenzoic acids: selective noncompetitive antagonists for the homomeric kainate receptor subtype GluR5” (J Med Chem, 2004).
Blank lines part the entries; values can stand above or below the molecule they belong to. Active and inactive are the calls of the source. The rule behind the calls is not given here.

Legend:
Glutamate receptor 1 = Glutamate receptor 1 (Rattus norvegicus, UniProt P19490); assay: Antagonist activity at rat homomeric recombinant GluR1 expressed in HEK293 cells assessed as inhibition of intracellular calcium concentration by FLIPR assay; type: functional, cell-based
Chain of Glutamate receptor 1 (P19490 whole entry): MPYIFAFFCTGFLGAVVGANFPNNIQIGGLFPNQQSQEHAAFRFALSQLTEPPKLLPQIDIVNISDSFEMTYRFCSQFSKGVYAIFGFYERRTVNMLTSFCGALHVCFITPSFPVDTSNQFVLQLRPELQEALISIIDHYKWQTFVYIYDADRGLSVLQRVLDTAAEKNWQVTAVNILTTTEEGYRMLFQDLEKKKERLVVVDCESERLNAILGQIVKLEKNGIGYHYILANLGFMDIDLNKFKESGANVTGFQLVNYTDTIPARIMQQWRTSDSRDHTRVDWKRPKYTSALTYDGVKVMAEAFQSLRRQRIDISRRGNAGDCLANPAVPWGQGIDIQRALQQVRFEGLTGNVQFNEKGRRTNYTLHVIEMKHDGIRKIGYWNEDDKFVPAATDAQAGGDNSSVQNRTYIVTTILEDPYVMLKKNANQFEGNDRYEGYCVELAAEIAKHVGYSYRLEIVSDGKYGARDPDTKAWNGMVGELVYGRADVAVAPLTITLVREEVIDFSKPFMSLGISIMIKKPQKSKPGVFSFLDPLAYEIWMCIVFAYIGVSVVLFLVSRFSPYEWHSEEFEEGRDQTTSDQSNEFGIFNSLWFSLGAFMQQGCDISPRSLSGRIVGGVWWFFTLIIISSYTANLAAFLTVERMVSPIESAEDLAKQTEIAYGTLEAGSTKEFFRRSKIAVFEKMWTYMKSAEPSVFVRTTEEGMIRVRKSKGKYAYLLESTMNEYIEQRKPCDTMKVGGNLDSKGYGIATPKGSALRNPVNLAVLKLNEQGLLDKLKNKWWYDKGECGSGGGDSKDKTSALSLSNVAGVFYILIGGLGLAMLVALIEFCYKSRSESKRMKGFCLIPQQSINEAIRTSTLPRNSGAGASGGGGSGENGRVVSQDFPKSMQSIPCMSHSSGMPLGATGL
Outline: (§1)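 AMPA-subunit HEK293 lines were grown with 100 μg/mL SPD 502 in the medium. Cells were loaded with 2 μM Fluo-4-AM for 30 min at room temperature and washed into Na⁺-free Ringer at pH 7.4. All solutions contained 100 μM cyclothiazide. Test compound was preincubated 1.5 min before 25 μM Glu (final) was added. The Ca²⁺ rise was read by FLIPR at room temperature. Solvent (EtOH or DMSO) was ≤1.0%.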

Glutamate receptor 2 = Glutamate receptor 2 (Rattus norvegicus, UniProt P19491); assay: Antagonist activity at rat homomeric recombinant GluR2 expressed in HEK293 cells assessed as inhibition of intracellular calcium concentration by FLIPR assay; type: functional, cell-based
Outline: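 Cells were loaded with 2 μM Fluo-4-AM for 30 min at room temperature and washed into Na⁺-free Ringer at pH 7.4. All solutions contained 100 μM cyclothiazide. The Ca²⁺ rise was read by FLIPR at room temperature. Solvent (EtOH or DMSO) was ≤1.0%.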

Glutamate receptor 3 = Glutamate receptor 3 (Rattus norvegicus, UniProt P19492); assay: Antagonist activity at rat homomeric recombinant GluR3 expressed in HEK293 cells assessed as inhibition of intracellular calcium concentration by FLIPR assay; type: functional, cell-based; outline: as §1
Chain of Glutamate receptor 3 (P19492 whole entry): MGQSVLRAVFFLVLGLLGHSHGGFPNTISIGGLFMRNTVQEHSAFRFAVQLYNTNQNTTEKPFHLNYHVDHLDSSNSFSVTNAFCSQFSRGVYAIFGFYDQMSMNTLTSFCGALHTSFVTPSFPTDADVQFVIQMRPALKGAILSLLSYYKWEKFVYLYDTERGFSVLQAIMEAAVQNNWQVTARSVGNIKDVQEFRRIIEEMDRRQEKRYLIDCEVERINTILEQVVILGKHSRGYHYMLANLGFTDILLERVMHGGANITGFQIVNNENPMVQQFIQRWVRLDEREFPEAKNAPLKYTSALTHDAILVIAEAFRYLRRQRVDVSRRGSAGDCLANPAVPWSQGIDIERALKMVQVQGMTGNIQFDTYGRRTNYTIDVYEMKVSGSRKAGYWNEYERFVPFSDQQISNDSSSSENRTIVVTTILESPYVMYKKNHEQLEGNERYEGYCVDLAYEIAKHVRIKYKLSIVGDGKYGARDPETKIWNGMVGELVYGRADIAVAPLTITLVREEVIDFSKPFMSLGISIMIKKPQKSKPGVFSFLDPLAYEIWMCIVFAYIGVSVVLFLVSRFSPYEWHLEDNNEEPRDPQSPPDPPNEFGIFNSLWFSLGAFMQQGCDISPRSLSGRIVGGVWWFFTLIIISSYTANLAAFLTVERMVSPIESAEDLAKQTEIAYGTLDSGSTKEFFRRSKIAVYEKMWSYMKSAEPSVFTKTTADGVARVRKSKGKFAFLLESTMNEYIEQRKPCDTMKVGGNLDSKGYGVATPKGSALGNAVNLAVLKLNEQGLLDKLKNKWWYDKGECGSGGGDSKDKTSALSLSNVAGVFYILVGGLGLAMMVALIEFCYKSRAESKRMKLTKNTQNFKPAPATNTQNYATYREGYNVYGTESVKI

Glutamate receptor 4 = Glutamate receptor 4 (Rattus norvegicus, UniProt P19493); assay: Antagonist activity at rat homomeric recombinant GluR4 expressed in HEK293 cells assessed as inhibition of intracellular calcium concentration by FLIPR assay; type: functional, cell-based; outline: as §1
Chain of Glutamate receptor 4 (P19493 whole entry): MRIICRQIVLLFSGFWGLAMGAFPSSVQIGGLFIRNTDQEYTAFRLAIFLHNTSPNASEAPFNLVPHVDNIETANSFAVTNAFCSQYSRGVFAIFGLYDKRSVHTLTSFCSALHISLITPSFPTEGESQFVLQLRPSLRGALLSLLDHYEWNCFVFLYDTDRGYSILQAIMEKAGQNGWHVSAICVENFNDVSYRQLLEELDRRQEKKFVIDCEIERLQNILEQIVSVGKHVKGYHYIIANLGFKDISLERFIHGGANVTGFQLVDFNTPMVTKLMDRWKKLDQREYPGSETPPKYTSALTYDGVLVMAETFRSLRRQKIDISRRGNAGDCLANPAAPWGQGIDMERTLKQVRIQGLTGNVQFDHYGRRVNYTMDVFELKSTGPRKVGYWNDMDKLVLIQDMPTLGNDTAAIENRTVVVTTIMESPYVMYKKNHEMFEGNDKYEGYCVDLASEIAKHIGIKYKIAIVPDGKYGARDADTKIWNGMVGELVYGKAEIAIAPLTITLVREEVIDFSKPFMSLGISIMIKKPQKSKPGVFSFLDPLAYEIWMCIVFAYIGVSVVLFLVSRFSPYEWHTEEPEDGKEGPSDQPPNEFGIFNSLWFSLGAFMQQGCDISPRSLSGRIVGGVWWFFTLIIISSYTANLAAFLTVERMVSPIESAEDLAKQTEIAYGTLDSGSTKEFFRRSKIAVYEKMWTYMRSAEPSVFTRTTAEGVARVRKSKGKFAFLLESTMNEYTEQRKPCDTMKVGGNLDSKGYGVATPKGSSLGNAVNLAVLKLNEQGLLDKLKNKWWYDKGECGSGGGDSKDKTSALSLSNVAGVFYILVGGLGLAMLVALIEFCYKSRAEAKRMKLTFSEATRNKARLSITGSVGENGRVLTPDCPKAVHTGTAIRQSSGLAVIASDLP

[1] = target: T1, Glutamate receptor ionotropic, kainate 1 (Homo sapiens, UniProt P39086); assay: Antagonist activity at human homomeric GluR5 expressed in HEK293 cells assessed as inhibition of intracellular calcium concentration by FLIPR assay; type: functional, cell-based
T1 sequence (P39086 whole entry): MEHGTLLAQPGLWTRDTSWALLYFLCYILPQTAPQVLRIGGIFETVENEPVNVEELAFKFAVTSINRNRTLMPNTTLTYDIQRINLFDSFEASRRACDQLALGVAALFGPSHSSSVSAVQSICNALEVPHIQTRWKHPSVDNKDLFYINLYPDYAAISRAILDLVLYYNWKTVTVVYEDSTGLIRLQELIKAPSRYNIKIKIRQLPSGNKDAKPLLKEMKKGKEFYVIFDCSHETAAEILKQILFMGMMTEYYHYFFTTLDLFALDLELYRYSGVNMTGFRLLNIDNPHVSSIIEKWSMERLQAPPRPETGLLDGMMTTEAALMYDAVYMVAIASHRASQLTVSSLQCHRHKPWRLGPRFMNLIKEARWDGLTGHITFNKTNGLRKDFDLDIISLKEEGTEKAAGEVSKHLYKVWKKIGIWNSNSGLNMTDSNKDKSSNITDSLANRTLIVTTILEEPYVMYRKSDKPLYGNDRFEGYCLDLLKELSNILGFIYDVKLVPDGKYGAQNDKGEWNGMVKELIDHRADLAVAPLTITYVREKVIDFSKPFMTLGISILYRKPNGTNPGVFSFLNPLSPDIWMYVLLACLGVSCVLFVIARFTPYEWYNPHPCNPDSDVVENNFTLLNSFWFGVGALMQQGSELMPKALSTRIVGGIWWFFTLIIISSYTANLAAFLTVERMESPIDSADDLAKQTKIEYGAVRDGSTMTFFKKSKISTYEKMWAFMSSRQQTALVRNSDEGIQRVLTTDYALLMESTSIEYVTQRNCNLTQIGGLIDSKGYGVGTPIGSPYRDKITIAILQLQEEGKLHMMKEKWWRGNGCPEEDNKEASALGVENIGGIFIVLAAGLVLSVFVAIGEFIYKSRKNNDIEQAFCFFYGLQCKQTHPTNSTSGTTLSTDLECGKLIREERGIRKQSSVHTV

[2] = target: Glutamate receptor ionotropic, kainate 2 (Homo sapiens, UniProt Q13002); assay: Antagonist activity at human homomeric GluR6 expressed in HEK293 cells assessed as inhibition of intracellular calcium concentration by FLIPR assay; type: functional, cell-based
Chain of Glutamate receptor ionotropic, kainate 2 (Q13002 whole entry): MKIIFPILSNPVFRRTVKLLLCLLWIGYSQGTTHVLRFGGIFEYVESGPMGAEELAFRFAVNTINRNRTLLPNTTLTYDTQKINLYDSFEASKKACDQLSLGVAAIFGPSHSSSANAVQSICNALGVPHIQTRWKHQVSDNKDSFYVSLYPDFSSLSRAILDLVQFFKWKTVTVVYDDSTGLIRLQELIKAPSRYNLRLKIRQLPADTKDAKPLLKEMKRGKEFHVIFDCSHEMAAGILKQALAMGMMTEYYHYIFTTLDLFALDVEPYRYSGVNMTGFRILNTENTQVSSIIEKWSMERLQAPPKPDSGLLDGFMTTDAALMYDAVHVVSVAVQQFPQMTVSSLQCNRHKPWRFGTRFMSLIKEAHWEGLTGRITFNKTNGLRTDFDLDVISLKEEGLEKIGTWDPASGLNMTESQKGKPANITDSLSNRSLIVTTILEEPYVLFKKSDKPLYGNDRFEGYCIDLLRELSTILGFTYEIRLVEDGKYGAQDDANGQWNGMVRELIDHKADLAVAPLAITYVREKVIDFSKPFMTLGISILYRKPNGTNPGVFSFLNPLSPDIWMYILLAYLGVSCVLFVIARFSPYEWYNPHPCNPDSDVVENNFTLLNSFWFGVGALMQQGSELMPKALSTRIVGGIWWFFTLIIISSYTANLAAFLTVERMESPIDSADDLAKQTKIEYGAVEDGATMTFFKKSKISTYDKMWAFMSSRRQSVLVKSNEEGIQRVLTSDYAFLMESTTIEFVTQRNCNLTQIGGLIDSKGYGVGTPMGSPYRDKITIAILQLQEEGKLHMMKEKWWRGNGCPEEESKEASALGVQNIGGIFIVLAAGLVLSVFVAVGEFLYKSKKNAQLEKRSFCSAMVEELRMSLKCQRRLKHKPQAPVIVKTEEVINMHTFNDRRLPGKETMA
Outline: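 Stably transfected HEK293 cells were grown in DMEM with 10% FCS at 37 °C. Cells were plated on PEI-coated plates 24 h before loading with 2 μM Fluo-4-AM for 60 min at room temperature, then washed into Na⁺-free Ringer at pH 7.4. Test compound was preincubated 1.5 min, then 0.2 μM domoic acid (final) was added. The Ca²⁺ rise was read by FLIPR (ex 488 nm, em 510–570 nm). IC50 reported.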

[3] = target: T1, Glutamate receptor ionotropic, kainate 1; assay: Displacement of [3HATPA from human recombinant GluR5
Outline: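 GluR5 HEK293 membranes were washed in 50 mM Tris-HCl (pH 7.1) at 0–4 °C and centrifuged at 27000g. 46–84 μg protein was incubated with 3 nM [³H]ATPA for 60 min at 2 °C. Nonspecific binding was defined with 0.6 mM Glu. Binding was stopped by rapid filtration and counted by liquid scintillation. Compounds were tested at 3–30 μM.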

[4] = target: Glutamate receptor 1 (Rattus norvegicus) (UniProt P19490); assay: Antagonist activity at rat homomeric recombinant GluR1 expressed in HEK293 cells assessed as inhibition of intracellular calcium concentration at 30 uM by FLIPR assay; type: functional, cell-based; outline: as §1
Chain of Glutamate receptor 1 (Rattus norvegicus) (P19490 whole entry): as the sequence (P19490 whole entry) above

[5] = target: Glutamate receptor 2 (Rattus norvegicus) (UniProt P19491); assay: Antagonist activity at rat homomeric recombinant GluR2 expressed in HEK293 cells assessed as inhibition of intracellular calcium concentration at 30 uM by FLIPR assay; type: functional, cell-based; outline: as §1
[6] = target: Glutamate receptor 3 (Rattus norvegicus) (UniProt P19492); assay: Antagonist activity at rat homomeric recombinant GluR3 expressed in HEK293 cells assessed as inhibition of intracellular calcium concentration at 30 uM by FLIPR assay; type: functional, cell-based; outline: as §1
Chain of Glutamate receptor 3 (Rattus norvegicus) (P19492 whole entry): as the sequence (P19492 whole entry) above

[7] = target: Glutamate receptor 4 (Rattus norvegicus) (UniProt P19493); assay: Antagonist activity at rat homomeric recombinant GluR4 expressed in HEK293 cells assessed as inhibition of intracellular calcium concentration at 30 uM by FLIPR assay; type: functional, cell-based; outline: as §1
Chain of Glutamate receptor 4 (Rattus norvegicus) (P19493 whole entry): as the sequence (P19493 whole entry) above

Mus musculus = assay: Effect on ATPA-induced rigidity in mouse dosed intravenously 30 mins before ATPA administration; type: functional; details: iv
Outline: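 Female NMRI mice (20–25 g) received test substance iv (n = 8 per dose) 30 min before iv ATPA at 30 mg/kg. ATPA was given at 3 mg/mL in saline, pH 7. Rigidity was scored 30 min after ATPA as loss of righting and lack of movement on a 45° grid. Results were taken as the percent of mice rigid, and ED50 was derived.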

IC50 (Glutamate receptor 1): > 100 µM | IC50 (Glutamate receptor 2): > 100 µM | IC50 (Glutamate receptor 3): > 100 µM | IC50 (Glutamate receptor 4): > 100 µM | IC50 [1]: 3.6 µM | IC50 [2]: > 50 µM | IC50 [3]: > 30 µM | Activity [4]: inactive | Activity [5]: inactive | Activity [6]: inactive | Activity [7]: inactive
Compound: O=C(O)Cc1ccc(Cl)cc1NC(=O)Nc1cccc(Br)c1
ED50 (Mus musculus): > 30 mg/kg

Compound: Nc1ccc(Cl)cc1NC(=O)Nc1cccc(C(F)(F)F)c1
IC50 [1]: > 30 µM

IC50 (Glutamate receptor 1): > 100 µM | IC50 (Glutamate receptor 2): > 100 µM | IC50 (Glutamate receptor 3): > 100 µM | IC50 (Glutamate receptor 4): > 100 µM | Activity [4]: inactive | Activity [5]: inactive | Activity [6]: inactive | Activity [7]: inactive
Compound: O=C(Nc1cccc(Br)c1)Nc1cc(Cl)ccc1C(=O)O

Compound: O=C(Nc1cccc(Br)c1)n1[nH]c(=O)c2ccc(Cl)cc21
IC50 [1]: > 50 µM

Compound: O=C(O)CCc1ccc(Cl)cc1NC(=O)Nc1cccc(Br)c1
IC50 [1]: > 30 µM

IC50 [1]: > 30 µM
Compound: O=C(Nc1cccc(C(F)(F)F)c1)Nc1cc(Cl)ccc1O

Compound: O=C(Nc1cccc(Br)c1)Oc1cc(Cl)ccc1C(=O)O
IC50 [1]: > 30 µM

Compound: O=C(Nc1cccc(C(F)(F)F)c1)Nc1cc(Cl)ccc1[N+](=O)[O-]
IC50 [1]: > 3 µM

Compound: O=C(Nc1cccc(Br)c1)Nc1cc(Cl)ccc1[N+](=O)[O-]
IC50 [1]: > 3 µM

Compound: COC(=O)c1ccc(Cl)cc1NC(=O)Nc1cccc(Br)c1
IC50 [1]: > 30 µM

Compound: N#Cc1ccc(Cl)cc1NC(=O)Nc1cccc(C(F)(F)F)c1
IC50 [1]: > 3 µM

Compound: O=C(O)c1ccc(Cl)cc1Nc1c(Nc2cccc(Br)c2)c(=O)c1=O
IC50 [1]: > 30 µM

IC50 (Glutamate receptor 1): > 100 µM | IC50 (Glutamate receptor 2): > 100 µM | IC50 (Glutamate receptor 3): > 100 µM | IC50 (Glutamate receptor 4): > 100 µM | IC50 [1]: 2 µM | IC50 [2]: > 10 µM | IC50 [3]: > 30 µM | Activity [4]: inactive | Activity [5]: inactive | Activity [6]: inactive | Activity [7]: inactive
Compound: O=C(Nc1cccc(Br)c1)Nc1cc(Cl)ccc1-c1nnn[nH]1
ED50 (Mus musculus): 5.5 mg/kg

IC50 (Glutamate receptor 1): > 100 µM | IC50 (Glutamate receptor 3): > 100 µM | IC50 (Glutamate receptor 4): > 100 µM | Activity [4]: inactive | Activity [5]: inactive | Activity [6]: inactive | Activity [7]: inactive
Compound: O=C(Nc1ccc2ccccc2c1)Nc1cc(Cl)ccc1C(=O)O
ED50 (Mus musculus): > 30 mg/kg

IC50 (Glutamate receptor 1): > 100 µM | IC50 (Glutamate receptor 2): > 100 µM | IC50 (Glutamate receptor 3): > 100 µM | IC50 (Glutamate receptor 4): > 100 µM | IC50 [1]: 1.5 µM | IC50 [2]: 37 µM | IC50 [3]: > 30 µM
Compound: O=C(Nc1cccc(Br)c1)Nc1cc(Cl)ccc1S(=O)(=O)O
ED50 (Mus musculus): 29 mg/kg

IC50 (Glutamate receptor 1): > 100 µM | IC50 (Glutamate receptor 2): > 100 µM | IC50 (Glutamate receptor 3): > 100 µM | IC50 (Glutamate receptor 4): > 100 µM | IC50 [1]: 4.6 µM | IC50 [2]: > 30 µM | IC50 [3]: > 30 µM | Activity [4]: inactive | Activity [5]: inactive | Activity [6]: inactive | Activity [7]: inactive
Compound: O=C(Nc1cccc(Br)c1)Nc1cc(Cl)ccc1-c1nc(=O)o[nH]1
ED50 (Mus musculus): > 100 mg/kg

Compound: O=C(Nc1cccc(C(F)(F)F)c1)Nc1cc(Cl)ccc1CO
IC50 [1]: > 10 µM
